Measurements: ChEMBL document CHEMBL4325897, “Discovery, synthesis of novel fusidic acid derivatives possessed amino-terminal groups at the 3-hydroxyl position with anticancer activity” (Eur J Med Chem, 2019)
One block for each compound: values may come before it. Activity calls are given as the source filed them. No cut-off for these calls is given here.

Experiments:
HeLa [1] = test: Cytotoxicity against human HeLa cells assessed as cell viability at 5 uM after 72 hrs by MTT assay relative to control; assay type: functional; settings: read-out: Activity
In short: (§1)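 Cells grown in DMEM with 10% heat-inactivated FCS and penicillin/streptomycin at 37 °C, 5% CO2, and used in log phase. Seeded in 96-well plates and exposed to compounds at 5 μM and 1.5 μM for 72 h. MTT added, formazan dissolved in DMSO, OD read at 570 nm, and survival rate calculated. Average of at least three independent experiments.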

HeLa [2] = test: Cytotoxicity against human HeLa cells assessed as cell viability at 1.5 uM after 72 hrs by MTT assay relative to control; assay type: functional; settings: read-out: Activity; in short: as §1
[3] = Cytotoxicity against human KBV cells assessed as cell viability at 5 uM after 72 hrs by MTT assay relative to control; assay type: functional; settings: read-out: Activity; in short: as §1
[4] = Cytotoxicity against human KBV cells assessed as cell viability at 1.5 uM after 72 hrs by MTT assay relative to control; assay type: functional; settings: read-out: Activity; in short: as §1
U-87 MG [5] = test: Cytotoxicity against human U87 cells assessed as cell viability at 5 uM after 72 hrs by MTT assay relative to control; assay type: functional, U-87MG ATCC; settings: read-out: Activity; in short: as §1
U-87 MG [6] = test: Cytotoxicity against human U87 cells assessed as cell viability at 1.5 uM after 72 hrs by MTT assay relative to control; assay type: functional, U-87MG ATCC; settings: read-out: Activity; in short: as §1
MKN-45 [7] = test: Cytotoxicity against human MKN45 cells assessed as cell viability at 5 uM after 72 hrs by MTT assay relative to control; assay type: functional; settings: MKN-45, 72 h, read-out: Activity; in short: as §1
MKN-45 [8] = test: Cytotoxicity against human MKN45 cells assessed as cell viability at 1.5 uM after 72 hrs by MTT assay relative to control; assay type: functional; settings: MKN-45, 72 h, read-out: Activity; in short: as §1
[9] = Cytotoxicity against HEK293 cells assessed as reduction in cell viability after 72 hrs by MTT assay; assay type: cell-based; settings: human
HeLa [10] = test: Cytotoxicity against human HeLa cells assessed as reduction in cell viability after 72 hrs by MTT assay; assay type: functional, cell-based
U-87 MG [11] = test: Cytotoxicity against human U87 cells assessed as reduction in cell viability after 72 hrs by MTT assay; assay type: functional, cell-based, U-87MG ATCC
[12] = Cytotoxicity against human JHH7 cells assessed as reduction in cell viability after 72 hrs by MTT assay; assay type: functional, cell-based; settings: JHH7, 72 h
[13] = Cytotoxicity against human KBV cells assessed as reduction in cell viability after 72 hrs by MTT assay; assay type: functional, cell-based
MKN-45 [14] = test: Cytotoxicity against human MKN45 cells assessed as reduction in cell viability after 72 hrs by MTT assay; assay type: functional, cell-based; settings: MKN-45, 72 h
HeLa [15] = test: Induction of apoptosis in human HeLa cells assessed as increase in early apoptotic cells at 2 uM after 24 hrs by TUNEL staining based fluorescence microscopic analysis; assay type: functional, cell-based
In short: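 HeLa cells seeded at 2×10^4 cells/well on cover slips and grown 24 h, then treated at 2 μM for 24 h. Fixed, permeabilized, and incubated with TUNEL reaction mixture (labeling enzyme plus labeled dUTP) at 37 °C for 1 h. DAPI counterstain, and TUNEL-positive cells viewed by fluorescence microscopy.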

HeLa [16] = test: Induction of apoptosis in human HeLa cells assessed as increase in ratio of sub-G0 to G1 phase at 5 uM after 48 to 72 hrs by propidium iodide staining based FACS analysis; assay type: functional, cell-based
HeLa [17] = test: Inhibition of protein synthesis in human HeLa cells assessed as decrease in puromycin-incorporated neo-synthesized proteins at 5 uM preincubated for 2 hrs followed by puromycin addition and measured after 10 mins by chemiluminescence assay; assay type: functional, cell-based
In short: (§2)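 HeLa cells at 70-80% confluence treated with compound for 2 h (range 1-10 μM), then pulsed with 10 μg/mL puromycin for 10 min. After ice-cold PBS washes, lysates run on SDS-PAGE and immunoblotted with anti-puromycin antibody (1:100, overnight, 4 °C) and HRP anti-mouse IgG. Read by enhanced chemiluminescence.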

Staphylococcus aureus = test: Antibacterial activity against Staphylococcus aureus; assay type: functional
HeLa [18] = test: Inhibition of protein synthesis in human HeLa cells assessed as decrease in puromycin-incorporated neo-synthesized proteins preincubated for 2 hrs followed by puromycin addition and measured after 10 mins by chemiluminescence assay; assay type: functional, cell-based; in short: as §2
HeLa [19] = test: Antitumor activity against human HeLa cells xenografted in BALB/c mouse assessed as tumor growth inhibition at 25 mg/kg, ig bid measured every 3 days relative to control; assay type: functional; settings: po, 72 h, read-out: TGI
HeLa [20] = test: Antitumor activity against human HeLa cells xenografted in BALB/c mouse assessed as tumor growth inhibition at 50 mg/kg, ig bid measured every 3 days relative to control; assay type: functional; settings: po, 72 h, read-out: TGI
[21] = Toxicity in BALB/c mouse xenografted with human HeLa cells assessed as body weight at 25 mg/kg, ig bid measured every 3 days (reference value: 21.2 +/- 1.5 g); assay type: organism-based; settings: in vivo, po, 72 h
[22] = Toxicity in BALB/c mouse xenografted with human HeLa cells assessed as body weight at 50 mg/kg, ig bid measured every 3 days (reference value: 21.2 +/- 1.5 g); assay type: organism-based; settings: in vivo, po, 72 h

MIC (Staphylococcus aureus): ≤ 0.25 µg/mL
Structure (SMILES): CC(=O)O[C@H]1C[C@@]2(C)[C@@H](C[C@@H](O)[C@H]3[C@@]4(C)CC[C@@H](O)[C@@H](C)[C@@H]4CC[C@@]32C)/C1=C(\CCC=C(C)C)C(=O)O [FUSIDIC ACID]
viability at 5 µM (HeLa [1]): 73% | viability at 1.5 µM (HeLa [2]): 70% | viability at 5 µM [3]: 67% | viability at 1.5 µM [4]: 71% | viability at 5 µM (U-87 MG [5]): 87% | viability at 1.5 µM (U-87 MG [6]): 92% | viability at 5 µM (MKN-45 [7]): 83% | viability at 1.5 µM (MKN-45 [8]): 80% | CC50 at 72 h [9]: > 32 µg/mL | IC50 (HeLa [10]): > 100 µM | IC50 (U-87 MG [11]): > 100 µM | IC50 [12]: > 100 µM | IC50 [13]: > 100 µM | IC50 (MKN-45 [14]): > 100 µM | Activity (HeLa [15]): inactive | Activity (HeLa [16]): inactive | inhibition (HeLa [17]): inactive

Structure (SMILES): CC(=O)O[C@H]1C[C@@]2(C)[C@@H](C[C@@H](O)[C@H]3[C@@]4(C)CC[C@@H](OC(=O)CCN)[C@@H](C)[C@@H]4CC[C@@]32C)/C1=C(\CCC=C(C)C)C(=O)OCc1ccccc1
viability at 5 µM (HeLa [1]): 13% | viability at 1.5 µM (HeLa [2]): 32% | viability at 5 µM [3]: 12% | viability at 1.5 µM [4]: 14% | viability at 5 µM (U-87 MG [5]): 9% | viability at 1.5 µM (U-87 MG [6]): 10% | viability at 5 µM (MKN-45 [7]): 5% | viability at 1.5 µM (MKN-45 [8]): 23% | IC50 (HeLa [10]): 3.57 µM | IC50 (U-87 MG [11]): 2.4 µM | IC50 [12]: 3.18 µM | IC50 [13]: 1.26 µM | IC50 (MKN-45 [14]): 1.28 µM | Activity (HeLa [15]): Active | Activity (HeLa [16]): Active | inhibition (HeLa [18]): Dose-dependent effect | inhibition in vivo at 25 mg/kg (HeLa [19]): 35.4% | inhibition in vivo at 50 mg/kg (HeLa [20]): 45.5% | Activity [21]: 20.4 g | Activity [22]: 20.5 g
